Hits are enriched below; roughly 1.8% of the tested compounds scored in any of these assays.
eIF4E-4G inh – eIF4E–eIF4G protein interaction inhibitors, primary screen, biochemical, uHTS, TR-FRET, eIF4GI fragment. inhibition, % at 21.7 µM. Eukaryotic translation initiation factor 4E (Mus musculus) + Eukaryotic translation …. AID 782, 2007. hit rate 0.37% among 220,000. TR-FRET eIF4E-eIF4GI(517-606) binding, 2 h;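 active means inhibition above about 30%, limit read from the data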
PABP FP inh – PABP poly(A) RNA binding inhibitors, primary screen, biochemical, fluorescence polarization, uHTS | Polyadenylate-binding protein 1 (Homo sapiens), P11940 | calls only at 35 µM | hit rate 1% among 290,000 | AID 2014, 2009;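 further: calls also rest on retests at 20 µM and on dose response follow-up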
PABP1 MLLE inh – inhibitors of PABP1 MLLE–PAM2 peptide binding, primary screen, biochemical, fluorescence polarization, FITC-PAM2, GST-MLLE | inhibition, % at 20 µM | hit rate 0.36% among 360,000; in the data active means inhibition above about 35%, passing the limit was not always enough
HCV core dimer – inhibitors of HCV core protein dimerization, primary screen, biochemical, TR-FRET, high-throughput; TR-FRET GST/Flag-core106 dimerization, 1536-well; inhibition, % at 5 µM; hit rate 0.33% among 300,000; AID 1899, 2009;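 active means inhibition above the mean of all tested compounds plus 3 SD, set per screening campaign, cut at about 45% in these data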
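System: GST/Flag-tagged HCV core106 proteins. Incubation: compound-protein-antibody incubation 4 h at 22.5 °C. Technique: HTRF with 340 nm excitation, 617/671 nm emission. Medium: KF-containing HEPES buffer, pH 7.45, DTT, CHAPS, BSA. Read-out: inhibition (%) from 671 over 617 nm ratio. Also added: Eu(K)-anti-GST 90 ng/mL plus XL665-anti-Flag 1 µg/mL.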
eIF4H inh – human eIF4H binding inhibitors, primary screen, translation initiation inhibitor project, biochemical, uHTS, fluorescence polarization | hit rate 0.94% among 290,000 | AID 2012, 2009 | inhibition, % at 35 µM | eIF4H fluorescence polarization binding assay;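 further: calls also rest on retests at 20 µM and on dose response follow-up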
UBC9 SUMO inh – inhibitors of in vitro SUMOylation cascade, primary screen, biochemical, HTRF, uHTS | SUMO-conjugating enzyme UBC9 (Homo sapiens), P63279 | HTRF SUMOylation assay, SAE1/SAE2 + UBC9 | inhibition, % at 35 µM | hit rate 0.36% among 290,000 | AID 2006, 2009; in the data active means inhibition above about 50%, passing the limit was not always enough; inconclusive means no clear call, values can overlap the other calls
Target sequence (P63279 whole entry, looked up): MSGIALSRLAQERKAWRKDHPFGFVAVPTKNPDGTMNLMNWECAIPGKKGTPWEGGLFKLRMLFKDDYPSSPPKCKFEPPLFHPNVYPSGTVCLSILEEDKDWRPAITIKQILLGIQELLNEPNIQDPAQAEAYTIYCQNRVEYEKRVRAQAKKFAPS
Of the large screens only hits and unclear results are named; the others gave an inactive call; ! = not confirmed by another sample; [ ] = another dose, or the depositor's remark. Unless noted, how the calls were made is not given here.

COC(=O)C(C)Oc1ccc(Cl)c(CN2OCC(C)(C)C2=O)c1 (stereo not drawn)	none (no result: eIF4E-4G inh, PABP FP inh, eIF4H inh, UBC9 SUMO inh)
CC(C)C1Nc2ccc(C(=O)O)cc2C2C=CCC21 (stereo not drawn)	eIF4H inh 95.7
CCNC(=S)NC(=NCc1cccnc1)Nc1nc(C)cc(C)n1	PABP1 MLLE inh 64.7 (no result: eIF4E-4G inh)
O=C(Cn1c2ccccc2c(=O)c2cc([N+](=O)[O-])ccc21)Nc1ccccc1Cl	UBC9 SUMO inh 51
Cn1ccc(C(=O)Nc2cccnc2Cl)n1	none (no result: eIF4E-4G inh, HCV core dimer)
C/C(=N\NC(=O)CNc1cccc2ccccc12)c1ccccc1	UBC9 SUMO inh 80
O=C1C=C(C#Cc2ccc(Oc3ccccc3)cc2)C[C@@H](c2ccc(F)cc2)C1	none (no result: eIF4E-4G inh, PABP FP inh, HCV core dimer, eIF4H inh, UBC9 SUMO inh)
O=C(N=Nc1c(O)[nH]c2ccc([N+](=O)[O-])cc12)c1ccccc1Cl	PABP FP inh active (no result: UBC9 SUMO inh)
O=C1NC(=Nc2ccc(O)cc2)S/C1=C\C=C\c1ccco1	PABP FP inh active, eIF4H inh 83 (no result: UBC9 SUMO inh)
Cc1cc(C)nc(N/N=C/c2ccccc2OCc2ccc(Br)cc2)n1	none
Cc1nnc(NC(=O)c2ccc(S(=O)(=O)C(F)F)cc2)s1	none
Cc1ccc(C(=O)OC(C)C(=O)Nc2ccc3c(c2)OCO3)c(O)c1 (stereo not drawn)	none (no result: eIF4E-4G inh, PABP FP inh, HCV core dimer, eIF4H inh, UBC9 SUMO inh)
O=C(COC(=O)c1ccc(Br)c(S(=O)(=O)N2CCOCC2)c1)NC1CC1	none (no result: eIF4E-4G inh, PABP FP inh, HCV core dimer, eIF4H inh, UBC9 SUMO inh)
NC(=O)COc1ccc(-n2cnnn2)cc1	HCV core dimer 46, eIF4H inh 92
Cc1cc(C)nc(N/N=C/c2ccccc2OCc2ccccc2)n1	PABP FP inh active
CCOC(=O)c1c(-c2cccc([N+](=O)[O-])c2)csc1NC(=O)CCCOc1ccccc1	eIF4E-4G inh 75.5
COc1ccc(C(=O)CSc2n[nH]c(-c3ccco3)n2)cc1	PABP FP inh active, eIF4H inh 71.1
COc1ccc(Cn2nnnc2CN(Cc2cc3ccc(C)cc3[nH]c2=O)C2CCCC2)cc1	none
CC(=O)Nc1ccc(S(=O)(=O)/N=C2/NC(=O)/C(=C\c3ccco3)S2)cc1	PABP FP inh active, eIF4H inh 88
O=C(CCN1C(=O)C2CC=CCC2C1=O)Nc1nccs1 (stereo not drawn)	none (no result: eIF4E-4G inh)
C=CCn1c(NC(=O)c2ccco2)c(S(=O)(=O)c2ccccc2)c2nc3ccccc3nc21	PABP FP inh active, eIF4H inh 62 (no result: eIF4E-4G inh, PABP1 MLLE inh, HCV core dimer)
C=CCNC(=O)COC(=O)c1c2c(nc3ccccc13)CCC2	PABP FP inh active, eIF4H inh 59 (no result: eIF4E-4G inh)
CCCCC1NC(C(=O)O)CS1 (stereo not drawn)	PABP1 MLLE inh 38
Cc1ccc(-c2nnc(Nc3ccc4c(c3)OCO4)c3ccccc23)cc1S(=O)(=O)NC(C)C	none
O=C(CN1C(=O)/C(=C/c2ccccc2Cl)SC1=S)NC1CCS(=O)(=O)C1 (stereo not drawn)	PABP1 MLLE inh 39.2 (no result: eIF4E-4G inh)
COc1ccc(/C=N/Nc2ccccn2)c(OC)c1OC	PABP FP inh active, eIF4H inh 1.9
CCN(C(=O)C(C)N1C(=O)/C(=C/c2ccco2)SC1=S)C1CCS(=O)(=O)C1 (stereo not drawn)	PABP FP inh active, eIF4H inh 54.2 (no result: eIF4E-4G inh)
Cn1cccc1C(=O)OCC(=O)N1c2ccccc2NC(=O)C1(C)C	none
Cn1c(=O)[nH]c(=O)c2c1nc1n2CCN1Cc1ccccc1	none
O=C(Cn1cnc2ccccc21)N/N=C/c1ccc([N+](=O)[O-])cc1	none
Cc1ccc(NC(=O)C2C3CCCC2C3c2ccccc2)cc1C (stereo not drawn)	PABP FP inh active, eIF4H inh inconclusive
O=C1/C(=C\c2ccco2)SC(=S)N1C1CCS(=O)(=O)C1 (stereo not drawn)	PABP FP inh active, eIF4H inh 93.5
CCOCc1c(C(=O)NC2CCCCCC2)oc2ccccc12	none
CSCCC(NC(=O)c1ccccc1Cl)C(=O)NCCOc1ccc(C)cc1 (stereo not drawn)	none (no result: eIF4E-4G inh, PABP FP inh, HCV core dimer, eIF4H inh, UBC9 SUMO inh)
CC(C)Oc1ccc(Cc2cnc(=S)[nH]c2N)cc1	none
CN(C)CCCNC(CC(=O)Nc1cccc([N+](=O)[O-])c1)C(=O)O (stereo not drawn)	none
Cc1ccc(S(=O)(=O)/N=C2/NC(=O)/C(=C\c3ccccc3)S2)cc1	none (no result: eIF4E-4G inh, PABP FP inh, HCV core dimer, eIF4H inh, UBC9 SUMO inh)
CCNC(=S)NS(=O)(=O)c1ccc(C)cc1	PABP1 MLLE inh 41
COc1ccc(C(CNC(=O)c2ccc(OCc3csc(C)n3)cc2)N2CCCC2)cc1 (stereo not drawn)	none (no result: eIF4E-4G inh, PABP FP inh, HCV core dimer, eIF4H inh, UBC9 SUMO inh)
COc1ccc(CNCCCn2cnc3c(SC)ncnc32)cc1	none (no result: eIF4E-4G inh, PABP FP inh, HCV core dimer, eIF4H inh, UBC9 SUMO inh)
Cc1ccc(Sc2cnc(N)nc2C)cc1	PABP FP inh active, eIF4H inh active
O=C(CSc1nnc(-c2ccco2)o1)c1ccc([N+](=O)[O-])cc1	eIF4E-4G inh 93
Cc1ccc(SCCN2CCN(CC(C)C)CCC2=O)cc1	none (no result: HCV core dimer)
O=c1[nH]c(CN2CCOCC2)nc2ccccc12	none
O=C1/C(=C/c2ccco2)SC(=S)N1C1CCS(=O)(=O)C1 (stereo not drawn)	PABP FP inh active, UBC9 SUMO inh 60.6
COc1ccc(C(=O)NCc2nnc(SCC(=O)Nc3nc4ccc(C)cc4s3)o2)cc1OC	none
Cc1ccc(NC(=O)CSc2nc3cc(C(=O)NCC4CCCO4)ccc3c(=O)n2CC2CCCO2)cc1 (stereo not drawn)	none (no result: eIF4E-4G inh, PABP FP inh, HCV core dimer, eIF4H inh, UBC9 SUMO inh)
O=C(CSc1nc(-c2ccccc2)cs1)NC(=O)NCc1ccco1	none
CCOC(=O)Cc1csc(NC(=O)c2ccc3ccccc3n2)n1	none (no result: eIF4E-4G inh)
O=c1c2ccccc2nc(/C=C/c2cccnc2)n1Cc1ccccc1	eIF4E-4G inh 92, UBC9 SUMO inh 82 (no result: HCV core dimer)
CC(C)c1ccc(OCC(=O)NCCO)cc1	none
COC(=O)c1ccc(OC(=O)c2ccc(OC)cc2)c(OC)c1	PABP FP inh active, eIF4H inh 53
CCOc1ccc2[nH]c(=O)c(CN(Cc3nnnn3Cc3ccco3)C3CCCCC3)cc2c1	PABP FP inh active, eIF4H inh 57
Cc1ccc(/C=N\NC(=O)CCc2n[nH]c(=O)[nH]c2=O)o1	none

Screens: PubChem, several laboratories
